Assay outcomes: PubChem BioAssay, several laboratories
SKN-1 block: blocks SKN-1 activity in C. elegans | C. elegans VP596 Pgst-4::GFP/RFP ratio, acrylamide-induced, 24 h | inhibition, % at 21.8 µM | 0.49% of 360,000 active | AID 624304;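 active = interference check ratio from 0.5 to 1.5 plus GFP to RFP signal ratio inhibition reaching or exceeding a fixed threshold, cut at about 30% in these data, passing the limit was not always enough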
hiPSC survival: increases survival of single human iPS cells; hiPSC single-cell survival, ATPlite luminescence; 100% = ROCK inhibitor wells, 0% = DMSO; survival enhancement, % at 20 µM; 0.044% of 360,000 active; AID 602274; in the data active = survival enhancement above about 18%;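 note: cells exposed to compounds for 16 hours before the ATP read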
FAS TE block: FAS thioesterase (human) inhibition | inhibition, % at 15 µM | 0.67% of 360,000 active | AID 602261 | recombinant FAS-TE, OMFH fluorogenic substrate, fluorescence endpoint | P49327;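 active = compounds whose normalised, plate-corrected inhibition of enzyme fluorescence in the single-dose primary screen is 50% or more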
DAGLB inh: diacylglycerol lipase beta (human) inhibition. Q8NCG7. HEK293T DAGLB membrane lysate, EnzChek fluorogenic substrate. inhibition, % at 5.17 µM. 0.059% of 340,000 active; in the data active = inhibition above about 34%
MT1-MMP act inh: MT1-MMP (human) activation inhibition. AID 651647. HT1080 RFP-PRO-GFP cells, GFP/RFP ratio fluorescence, overnight; percent of plate control window, DMSO zero. GFP/RFP ratio change, % at 20 µM. P50281. 0.061% of 360,000 active;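 active = GFP/RFP ratio change of at least 30% with cell ATP level not reduced by more than half and red fluorescence within 50% of control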
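Test system: HT1080 cells expressing an RFP-PRO-GFP fluorescent reporter construct / Compound dosing: single-point 20 µM compound, 1% DMSO / Schedule: cells overnight before dosing, compound overnight, 37 °C, 5% CO2 / Evaluation: GFP/RFP fluorescence ratio / Control set: DMSO and RFP-L50D-GFP cell wells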
A number is an active result; - = inactive; . = no result given. Only some compounds are listed: those with a hit (about 1.3% of all), similar ones and a draw of the others.

SMILES | SKN-1 block | hiPSC survival | FAS TE block | DAGLB inh | MT1-MMP act inh
COC(=O)CCCC1=CC2=CC(=O)C(C)(OC(=O)CCc3ccccc3)C(=O)C2=CO1 (centres undefined) | 33 | - | - | - | -
CC(=O)NC(C)(c1ccccc1)c1nc(-c2cc(F)cc(F)c2)cs1 (centres undefined) | - | - | - | . | -
Clc1ccccc1-c1nc(-c2ccncc2)no1 | 46 | - | - | - | -
O=C(CC1Sc2ccccc2NC1=O)NNc1ccc(F)cc1 (centres undefined) | - | - | - | - | -
CCOC(=O)c1c(C)cc(C)n2c1nc1ccccc12 | 40 | - | - | - | -
c1cncc(CN2CCN(c3cc(-c4cnc5ccccc5c4)nc4ccnn34)CC2)c1 | - | - | - | . | -
Cc1ccc(S(=O)(=O)N2CCN(c3ccnc4cc(Cl)ccc34)CC2)cc1C | - | - | - | - | -
CCC(OC(=O)c1ccc(S(C)(=O)=O)c([N+](=O)[O-])c1)C(=O)NC1C2CC3CC(C2)CC1C3 (centres undefined) | - | 30.0 | - | . | -
CC(Cc1ccccc1)=NNc1ccc([N+](=O)[O-])cc1[N+](=O)[O-] | - | - | - | - | -
COc1ccc(CN2C[C@@H](CO)O[C@@H](n3cnc4c(NCc5ccc(F)cc5)ncnc43)C2)cc1 | - | - | - | . | -
O=C(O)COc1ccccc1C(Nc1cccnc1)c1cc(Cl)c2cccnc2c1O (centres undefined) | - | - | - | . | -
CCCS(=O)(=O)NC(=O)C1(C)CCN(C(=O)COc2ccc(Cl)cc2Cl)C1 (centres undefined) | - | - | - | . | -
O=C(O)CSc1cc(C(=O)c2cc(F)ccc2O)cn2c(=O)c3c(-c4ccccc4)csc3nc12 | - | - | 66 | - | -
CCn1c(C)c(C)c2cc(C(=O)N3CCN(c4ccccc4)CC3)ccc21 | 46.2 | - | - | - | -
COc1ccc(-c2coc3c(C(=O)Nc4cccnc4)cccc23)c(C)c1 | - | - | - | . | -
O=C(/C=C/c1cc([N+](=O)[O-])ccc1OC(F)F)Nc1cccc([N+](=O)[O-])c1 | - | - | - | - | -
CCC(C)(C)C1CCc2[nH]nc(C(=O)NCCN3CCOCC3)c2C1 (centres undefined) | - | - | - | - | -
O=C(NCCc1ccccc1)C1CCN(S(=O)(=O)c2cccs2)CC1 | - | - | - | - | -
c1ccc(CSc2ccc(-c3ccco3)nn2)cc1 | 36 | - | - | - | -
CCCNC(=O)C1(C)CCCN(C(=O)c2ccccc2F)C1 (centres undefined) | - | - | - | . | -
CCCCCCSc1ccc([C@H]2N[C@@](Cc3ccccc3)(C(=O)OC)[C@H]3C(=O)N(CC)C(=O)[C@@H]23)cc1 | - | - | - | - | -
Cc1ccc2c(c1)C(c1ccccc1)N(C(=O)c1ccccc1)CC(=O)N2 (centres undefined) | - | - | - | - | -
Cc1cccc(NC(=O)Oc2ccc(Cl)c3cccnc23)c1 | - | - | - | - | -
Cn1c(Cc2ccccc2)nnc1SCC(=O)Nc1ccccc1 | - | - | - | - | -
O=C(CC1Sc2ccccc2NC1=O)NNc1cc(Cl)ccc1Cl (centres undefined) | 40 | - | - | - | -
SMILES | SKN-1 block | hiPSC survival | FAS TE block | DAGLB inh | MT1-MMP act inh
CCCc1nc(SCC(=O)Nc2nc3c(s2)CCCC3)c2ccccc2n1 | - | 22 | - | - | -
CCCNC(=O)C1(C)CCCN(Cc2c3ccccc3nn2C)C1 (centres undefined) | - | - | - | . | -
Clc1ccc(OCCCc2nc(-c3ccncc3)no2)c(Cl)c1 | 43 | - | - | - | -
COc1ccc(C(=O)NNC(=S)NC(=O)c2cc(-c3ccccc3)nc3ccccc23)cc1 | - | - | - | - | -
Fc1ccccc1CSc1ccc(-c2ccco2)nn1 | 39 | - | - | - | -
O=C(OCc1ccccc1)N(CCCCN(CCCNCc1ccccc1)C(=O)OCc1ccccc1)CCCNCc1ccccc1 | - | - | - | - | -
CCCOc1ccc([N+](=O)[O-])cc1C1NC(=S)NC(c2ccccc2)=C1C(=O)OCC (centres undefined) | - | - | 66 | - | -
COc1cc([N+](=O)[O-])c(C)cc1NC(=O)c1ccc(OC)c(OC)c1 | - | - | - | - | -
Cn1c(Cc2ccccc2)nnc1SCC(=O)Nc1ccc2c(c1)OCO2 | 46 | - | - | - | -
O=C(NCc1ccco1)C1CC(c2ccc(C(F)(F)F)cc2)=NO1 (centres undefined) | - | - | - | - | -
O=C(Nc1ccc(Cl)cc1)C(c1ccccc1)N(CCO)CCO (centres undefined) | 36.8 | - | - | - | -
CN(C)c1ccc(-c2ccnc3c2CC(C)(C(=O)Nc2ccc(Cl)c(C(F)(F)F)c2)O3)cc1 (centres undefined) | - | 19.7 | - | . | -
CC[C@@]12C(=O)N(c3cccc(Br)c3)C(=O)N1[C@H](c1ccc(OC)cc1)[C@@H]1C(=O)N(C(C)(C)C)C(=O)[C@@H]12 | - | - | - | - | -
C/C(=N\N=c1/sc2ccccc2n1C)c1ccccn1 | 36 | - | - | - | -
CN(C)C1CN(Cc2cn(Cc3cccc(C(F)(F)F)c3)nn2)S(=O)(=O)C1 (centres undefined) | - | - | - | . | -
CC1=Nc2ccc(C)cc2/C1=C/c1c(N)n2nc(CC(=O)N3CCOCC3)sc2nc1=O | 38 | - | - | - | -
CC(C)(C)OC(=O)NCC12C=CC(O1)C1C(=O)N(Cc3ccccc3)C(=O)C12 (centres undefined) | 37.0 | - | - | - | -
COC(=O)C(C(=O)OC)c1cc2c(cc1CNS(=O)(=O)c1ccc(C)cc1)OCO2 | - | . | . | . | -
COC(=O)c1cc(-c2ccc(Br)cc2)n[nH]1 | 36 | - | - | - | -
CNC(=O)C1Cc2c(-c3ccccc3Oc3ccccc3)ccnc2O1 (centres undefined) | - | - | - | . | -
CC(=O)Nc1ccc(C(=O)OCC(=O)NC(=O)NC(C)(C)C)cc1 | 44.9 | - | - | - | -
COc1cc2sc3ccc(C#Cc4ccc(N)cc4)cc3c(=O)c2cc1OC | 40 | - | - | - | -
O=C(NC1CS(=O)(=O)CC1NCc1ccccc1)c1ccccc1 (centres undefined) | 37 | - | - | - | -
O=[N+]([O-])c1ccccc1NCCOc1ccccc1 | 46 | - | - | - | -
CCOC(=O)[C@]12CCCC=C1N(CCC1=CCCCC1)C(=O)[C@H](CC(=O)NCc1ccccc1)C2 | - | . | . | . | -
SMILES | SKN-1 block | hiPSC survival | FAS TE block | DAGLB inh | MT1-MMP act inh
Clc1ccccc1-c1nc(-c2cccnc2)no1 | 34 | - | - | - | -
Clc1cccc(CSc2ccc(-c3ccco3)nn2)c1 | 67 | - | - | - | -
COc1ccc([N+](=O)[O-])cc1NC(=O)C(C)OC(=O)CSC(C)C(=O)Nc1cc(C)on1 (centres undefined) | 37 | - | - | - | -
O=C(Nc1nnc([C@H]2C[C@H](O)[C@@H](CO)O2)s1)Nc1ccccc1Oc1ccccc1 | - | - | - | . | -
O=C(C(=O)N1CCC(Cc2ccccc2)CC1)c1cccc(Br)c1 | - | . | . | . | -
Clc1ccc(-c2nc(-c3ccncc3)no2)c(Cl)c1 | 36 | - | - | - | -
